Assay results as given in ChEMBL document CHEMBL4689842, “EUbOPEN Chemogenomics Library wave 1” (2021).
Where “and” joins values, the source holds several entries; their conditions need not be identical. Identical values can stand only once.

Tested on: U2OS
Assay: Multiplex assay against U2OS
Format: toxicity, cell-based
Details: human
Procedure, shortened: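 With compound added, live cells were imaged on a CQ1 microscope at 37°C and 5% CO2; staining with Hoechst33342, BioTracker Green Microtubule Cytoskeleton Dye, MitoTracker Red and Annexin V Alexa Fluor 680 had been done at seeding. The CellPathfinder machine-learning gating scheme split cells into Hoechst high-intensity objects or normal cells, normal cells into healthy, pyknosed or fragmented nuclei, and pyknosed cells into mitotic or apoptotic. The tubulin, mitochondrial-mass and membrane-permeability phenotypes are per cents of healthy-nucleus cells.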

[1] = 12 h, 1 µM, compound concentration 1 uM, replicate 1
[2] = 12 h, 1 µM, compound concentration 1 uM, replicate 2
[3] = 12 h, 10 µM, compound concentration 10 uM, replicate 1
[4] = 12 h, 10 µM, compound concentration 10 uM, replicate 2
[5] = 24 h, 1 µM, compound concentration 1 uM, replicate 1
[6] = 24 h, 1 µM, compound concentration 1 uM, replicate 2
[7] = 24 h, 10 µM, compound concentration 10 uM, replicate 1
[8] = 24 h, 10 µM, compound concentration 10 uM, replicate 2
[9] = 48 h, 10 µM, compound concentration 10 uM, replicate 1
[10] = 48 h, 10 µM, compound concentration 10 uM, replicate 2

With `CCOC(=O)Nc1cc(-c2ccc(C)c(NS(C)(=O)=O)c2)nn2c(C)nnc12` the “Population Apoptotic (%)” value [1] was 83%, the “Population Fragmented Nuclei (%)” value [1] was 7% and the “Population Healthy Nuclei (%)” value [1] was 89%. For the same compound, the “Population Hoechst High Intensity Objects (%)” value [1] was 2%, the “Population Membrane Permeable-Phenotype (%)” value [1] was 9% and the “Population Mitochondria Different-Phenotype (%)” value [1] was 27%. The “Population Mitotic Cells (%)” value [1] was 16%, the “Population Normal (%)” value [1] was 97% and the “Population Pyknosed Nuclei (%)” value [1] was 3%. For the same compound, the “Population Tubulin-Different-Phenotype (%)” value [1] was 26%, the “Total Cell Count” value [1] was 184 and the “Population Apoptotic (%)” value [2] was 100%. The “Population Fragmented Nuclei (%)” value [2] was 11%, the “Population Healthy Nuclei (%)” value [2] was 88% and the “Population Hoechst High Intensity Objects (%)” value [2] was 11%. The “Population Membrane Permeable-Phenotype (%)” value [2] was 7%, the “Population Mitochondria Different-Phenotype (%)” value [2] was 31% and the “Population Mitotic Cells (%)” value [2] was 0%. For the same compound, the “Population Normal (%)” value [2] was 88%, the “Population Pyknosed Nuclei (%)” value [2] was 0% and the “Population Tubulin-Different-Phenotype (%)” value [2] was 47%. The “Total Cell Count” value [2] was 152, the “Population Apoptotic (%)” value [3] was 36% and 50% and the “Population Fragmented Nuclei (%)” value [3] was 7% and 3%. The “Population Healthy Nuclei (%)” value [3] was 85% and 87%, the “Population Hoechst High Intensity Objects (%)” value [3] was 4% and 3% and the “Population Membrane Permeable-Phenotype (%)” value [3] was 2% and 7%. For the same compound, the “Population Mitotic Cells (%)” value [3] was 63% and 50%, the “Population Normal (%)” value [3] was 95% and 96% and the “Population Pyknosed Nuclei (%)” value [3] was 7% and 8%. The “Total Cell Count” value [3] was 284 and 216, the “Population Fragmented Nuclei (%)” value [4] was 8% and 6% and the “Population Healthy Nuclei (%)” value [4] was 86% and 89%. For the same compound, the “Population Hoechst High Intensity Objects (%)” value [4] was 2% and 10%, the “Population Membrane Permeable-Phenotype (%)” value [4] was 0% and 6% and the “Population Mitochondria Different-Phenotype (%)” value [4] was 11% and 29%. For the same compound, the “Population Mitotic Cells (%)” value [4] was 60% and 100%, the “Population Normal (%)” value [4] was 97% and 89% and the “Population Pyknosed Nuclei (%)” value [4] was 5% and 3%. The “Population Tubulin-Different-Phenotype (%)” value [4] was 89% and 30%, the “Total Cell Count” value [4] was 101 and 206 and the “Population Apoptotic (%)” value [5] was 22%. The “Population Fragmented Nuclei (%)” value [5] was 7%, the “Population Healthy Nuclei (%)” value [5] was 88% and the “Population Hoechst High Intensity Objects (%)” value [5] was 2%. For the same compound, the “Population Mitochondria Different-Phenotype (%)” value [5] was 32%, the “Population Mitotic Cells (%)” value [5] was 77% and the “Population Normal (%)” value [5] was 97%. The “Population Pyknosed Nuclei (%)” value [5] was 3%, the “Population Tubulin-Different-Phenotype (%)” value [5] was 32% and the “Total Cell Count” value [5] was 257. The “Population Apoptotic (%)” value [6] was 20%, the “Population Fragmented Nuclei (%)” value [6] was 9% and the “Population Healthy Nuclei (%)” value [6] was 84%. For the same compound, the “Population Hoechst High Intensity Objects (%)” value [6] was 7%, the “Population Membrane Permeable-Phenotype (%)” value [6] was 4% and the “Population Mitochondria Different-Phenotype (%)” value [6] was 34%. The “Population Mitotic Cells (%)” value [6] was 80%, the “Population Normal (%)” value [6] was 92% and the “Population Pyknosed Nuclei (%)” value [6] was 5%. For the same compound, the “Population Tubulin-Different-Phenotype (%)” value [6] was 59%, the “Total Cell Count” value [6] was 195 and the “Population Fragmented Nuclei (%)” value [7] was 5%. The “Population Healthy Nuclei (%)” value [7] was 87% and 93%, the “Population Hoechst High Intensity Objects (%)” value [7] was 3% and 1% and the “Population Membrane Permeable-Phenotype (%)” value [7] was 1% and 4%. The “Population Mitochondria Different-Phenotype (%)” value [7] was 11% and 18%, the “Population Mitotic Cells (%)” value [7] was 88% and 33% and the “Population Normal (%)” value [7] was 96% and 98%. The “Population Pyknosed Nuclei (%)” value [7] was 7% and 3%, the “Total Cell Count” value [7] was 378 and 305 and the “Population Apoptotic (%)” value [8] was 28% and 53%. For the same compound, the “Population Fragmented Nuclei (%)” value [8] was 3% and 7%, the “Population Healthy Nuclei (%)” value [8] was 90% and 86% and the “Population Hoechst High Intensity Objects (%)” value [8] was 2% and 9%. The “Population Membrane Permeable-Phenotype (%)” value [8] was 0% and 5%, the “Population Mitochondria Different-Phenotype (%)” value [8] was 16% and 30% and the “Population Mitotic Cells (%)” value [8] was 71% and 46%. For the same compound, the “Population Normal (%)” value [8] was 97% and 90%, the “Population Pyknosed Nuclei (%)” value [8] was 5% and 6% and the “Population Tubulin-Different-Phenotype (%)” value [8] was 96% and 35%. The “Total Cell Count” value [8] was 137 and 273, the “Population Apoptotic (%)” value [9] was 36% and the “Population Fragmented Nuclei (%)” value [9] was 5%. The “Population Healthy Nuclei (%)” value [9] was 91%, the “Population Hoechst High Intensity Objects (%)” value [9] was 1% and the “Population Mitochondria Different-Phenotype (%)” value [9] was 10%. For the same compound, the “Population Mitotic Cells (%)” value [9] was 63%, the “Population Normal (%)” value [9] was 98% and the “Population Pyknosed Nuclei (%)” value [9] was 3%. The “Population Tubulin-Different-Phenotype (%)” value [9] was 98%, the “Total Cell Count” value [9] was 662 and the “Population Apoptotic (%)” value [10] was 17%. For the same compound, the “Population Fragmented Nuclei (%)” value [10] was 2%, the “Population Healthy Nuclei (%)” value [10] was 90% and the “Population Hoechst High Intensity Objects (%)” value [10] was 2%. For the same compound, the “Population Membrane Permeable-Phenotype (%)” value [10] was 0%, the “Population Mitochondria Different-Phenotype (%)” value [10] was 12% and the “Population Mitotic Cells (%)” value [10] was 82%. The “Population Normal (%)” value [10] was 97%, the “Population Pyknosed Nuclei (%)” value [10] was 6% and the “Population Tubulin-Different-Phenotype (%)” value [10] was 91%. For the same compound, the “Total Cell Count” value [10] was 261.

In the case of `CN1CCN(Cc2cc(NC(=O)c3ccc4c(c3)CN(c3ccccc3)CC4)cc(C(F)(F)F)c2)CC1`, the “Population Apoptotic (%)” value [1] is reported as 35% and 75%, the “Population Healthy Nuclei (%)” value [1] is reported as 63% and 89% and the “Population Hoechst High Intensity Objects (%)” value [1] is reported as 2%. The “Population Membrane Permeable-Phenotype (%)” value [1] was 28% and 46%, the “Population Mitotic Cells (%)” value [1] was 64% and 25% and the “Population Normal (%)” value [1] was 97%. For the same compound, the “Population Tubulin-Different-Phenotype (%)” value [1] was 98% and 42%, the “Total Cell Count” value [1] was 228 and 171 and the “Population Fragmented Nuclei (%)” value [2] was 28% and 15%. For the same compound, the “Population Healthy Nuclei (%)” value [2] was 52% and 80%, the “Population Hoechst High Intensity Objects (%)” value [2] was 5% and 15% and the “Population Membrane Permeable-Phenotype (%)” value [2] was 47% and 37%. For the same compound, the “Population Mitotic Cells (%)” value [2] was 65% and 100%, the “Population Normal (%)” value [2] was 94% and 84% and the “Population Pyknosed Nuclei (%)” value [2] was 19%. For the same compound, the “Population Tubulin-Different-Phenotype (%)” value [2] was 100% and 48%, the “Total Cell Count” value [2] was 128 and 83 and the “Population Apoptotic (%)” value [5] was 39% and 22%. The “Population Fragmented Nuclei (%)” value [5] was 14% and 7%, the “Population Healthy Nuclei (%)” value [5] was 46% and 88% and the “Population Hoechst High Intensity Objects (%)” value [5] was 10% and 3%. For the same compound, the “Population Membrane Permeable-Phenotype (%)” value [5] was 33% and 28%, the “Population Mitotic Cells (%)” value [5] was 60% and 77% and the “Population Normal (%)” value [5] was 89% and 96%. For the same compound, the “Total Cell Count” value [5] was 255 and 239, the “Population Fragmented Nuclei (%)” value [6] was 19% and 9% and the “Population Healthy Nuclei (%)” value [6] was 45% and 80%. The “Population Hoechst High Intensity Objects (%)” value [6] was 13% and 11%, the “Population Membrane Permeable-Phenotype (%)” value [6] was 36% and 35% and the “Population Mitotic Cells (%)” value [6] was 44% and 87%. The “Population Normal (%)” value [6] was 86% and 88% and the “Total Cell Count” value [6] was 144 and 92.
